Experimental findings from the RNAGym collection of RNA variant scans (doi:10.1126/science.aae0568) are described below.

B1: tRNA (parent)
chain: GUUCCGUUGGCGUAAUGGUAACGCGUCUCCCUCCUAAGGAGAAGACUGCGGGUUCGAGUCCCGUACGGAACG

This sample holds only a part of the variants without activity. A value given as a limit tells only on which side of the number the result lay.

The variants in the data set derive from B1. The data set can be described thus: yeast fitness relative to wild type (ratio to wild type); higher = fitter; tRNA-Arg(CCU), competitive growth, 37 C, YPD. An outline of the steps:
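Variants of the tRNA-Arg(CCU) gene were chemically synthesised with a 3% per-site mutation rate across 69 sites and placed at the native genomic locus in Saccharomyces cerevisiae. Six parallel replicates of the pooled strains were competed in YPD at 37°C for 24 hours, and gene amplicons from the start and end populations were read by 100-nucleotide paired-end sequencing. Darwinian fitness relative to wild type was derived from changes in genotype frequencies. Genotypes required ≥ 100 starting reads, and estimates < 0.5 were set to 0.5.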
On to GUUCCGUUGGCGUAAUGGUAACGCGUCUCCCUACUAAGGAGAAGACUCCGGGUUCGAGUCCCGUACGGGACG [C33A G48C A69G], for which the yeast fitness was 0.684.

Take GUUCCGUUGGCGUAAUGGUAACGCGUCUCCCUACAAAGGAGAAGACUGCGGGUUCGAGUCCCGUACGCAACG [C33A U35A G68C]: the yeast fitness was ≤ 0.5.

For the variant GUUCCGUUGGCGUAAUGGUAACGCGUCUCCCUACUAAGCAGAAGACUGUGGGUACGAGUCCCCUACAGAACG [C33A G39C C49U U54A G63C G67A], the yeast fitness is ≤ 0.5.

For GUUCCGUUGGCGUAAUGGUAACGCGUCUCCCUACUAAGGAGAAGACUGCUGGUUCGAGUCCCGUACGGAACG [C33A G50U], the yeast fitness came to 0.524.

Take GUUCCGUUGGCGUAAUGGUAACGCGUCUCCCUGCUCAGGAGAAGACUGCGGGUUCGUGUCCCGUACGGAACG [C33G A36C A57U]: the yeast fitness was ≤ 0.5.

With GUUCCGUUGGCGUAAUGGUAACGCGUCUCCCUACUAAGGAAAAGACUGCGGGUUCGAGUCCCGUACGGAACG [C33A G41A], the yeast fitness came to 0.635.

In the case of GUUCCGUUGGCGUAAUGGUAACGCGUCUCCCUACUAAGGAGAAGACUGCGGAUUCGAGUCCCGUUCGGAACG [C33A G52A A65U], the yeast fitness was ≤ 0.5.

For the variant GUUCCGUUGGCGUAAUGGUAACGCGUCUCCCUGCUCAGGAGAAGACUGCGGGUUCGAGUCCCGUACGGAACG [C33G A36C], the yeast fitness was ≤ 0.5.

With GUUCCGUUGGCGUAAUGGUAACGCGUCUCCCUACCAAGGAGAAGACUGCGGGUUCGAGUACCGUACGGAACG [C33A U35C C60A], the yeast fitness is ≤ 0.5.

For the variant GUUCCGUUGGCGUAAUGGUAACGCGUCUCCCUACUAAGGAGAAGACUGCGGGUGCGAGUCCCGUACGGAACG [C33A U54G], the yeast fitness was found to be 0.518.

As for GUUCCGUUGGCGUAAUGGUAACGCGUCUCCCUACUAAGGAGAAGACUGCGGGUCCGAGUCCCGUACGGAACG [C33A U54C], the yeast fitness was 0.561.

GUUCCGUUGGCGUAAUGGUAACGCGUCUCCCUACUAAGGAGAAGACUGCGGGUUCGAGUCCCGAACGGACCG [C33A U64A A70C]: the yeast fitness was ≤ 0.5.

In the case of GUUCCGUUGGCGUAAUGGUAACGCGUCUCCCUACUAAGGAGAAAACUGCGGGUUCGAGUCCCGUACGUAACG [C33A G44A G68U], the yeast fitness is ≤ 0.5.

Take GUUCCGUUGGCGUAAUGGUAACGCGUCUCCCUACUAAGCAGAAGACUGCGGGUUCGAGUCCCGUACGGAACG [C33A G39C]: the yeast fitness was determined as 0.677.

Consider GUUCCGUUGGCGUAAUGGUAACGCGUCUCCCUACUAAGGAGAAGACUGCGGGUUCGACUCCCGGACGGAACG [C33A G58C U64G], for which the yeast fitness came out at 0.564.

For the variant GUUCCGUUGGCGUAAUGGUAACGCGUCUCCCUACUAAGGAGAAGACUGCCGGCUCGAGUCCCGCACGUAACG [C33A G50C U53C U64C G68U], the yeast fitness is 0.586.

GUUCCGUUGGCGUAAUGGUAACGCGUCUCCCUACUAAGGAGAAGACUGCGGGAUCGAGUCCCGUACGGAACG [C33A U53A]: the yeast fitness was ≤ 0.5.

GUUCCGUUGGCGUAAUGGUAACGCGUCUCCCUGCUGAGGAGAAGACUGCGCGUUCGAGUCCCGAAUGGCACG [C33G A36G G51C U64A C66U A69C]: the yeast fitness was ≤ 0.5.

On to GUUCCGUUGGCGUAAUGGUAACGCGUCUCCCUACUAAGGAGAAGACUGCGGGAUCGAGUGCCGUACGGAACG [C33A U53A C60G], for which the yeast fitness worked out at 0.681.

Take GUUCCGUUGGCGUAAUGGUAACGCGUCUCCCUACGAAGGAGAAGACUGUGGGUUCGAGUCCCGUACGGAACG [C33A U35G C49U]: the yeast fitness is 0.904.

For GUUCCGUUGGCGUAAUGGUAACGCGUCUCCCUACUAAGGAGAAGACUGCGGGUUCGACUCCCGUACGGAACG [C33A G58C], the yeast fitness turned out to be 0.647.

Consider GUUCCGUUGGCGUAAUGGUAACGCGUCUCCCUACAAAGGAGAAGACUGCGGGUUCGAGUCCCGCACGCAACG [C33A U35A U64C G68C], for which the yeast fitness is ≤ 0.5.

In the case of GUUCCGUUGGCGUAAUGGUAACGCGUCUCCCUACUAAGGAGAAGACUGCAGGUUCGAGUCCCGUACGGUCCG [C33A G50A A69U A70C], the yeast fitness is ≤ 0.5.

With GUUCCGUUGGCGUAAUGGUAACGCGUCUCCCUGCUCAGGAGAAGACUGCGGGUUCGAGUCCCGUAUGGAACG [C33G A36C C66U], the yeast fitness came to 0.502.

For the variant GUUCCGUUGGCGUAAUGGUAACGCGUCUCCCUACUAAGGAGAAGACUGCGGGUUCCAGUCCCGUACGGAACG [C33A G56C], the yeast fitness is 0.634.

For GUUCCGUUGGCGUAAUGGUAACGCGUCUCCCUGCUCAGGAGAAGAAUGCGGGUUCGAGUCCCGUACGGAACG [C33G A36C C46A], the yeast fitness is ≤ 0.5.

Regarding GUUCCGUUGGCGUAAUGGUAACGCGUCUCCCUACUAAGGAGAAGACUGCGGGUUCGAGUCCCGUACCGAACG [C33A G67C], the yeast fitness stood at 0.621.

With GUUCCGUUGGCGUAAUGGUAACGCGUCUCCCUACUAAGGAGAAGACUGCGGGUUCGAGUCCCGUACAGAACG [C33A G67A], the yeast fitness was found to be 0.586.

Take GUUCCGUUGGCGUAAUGGUAACGCGUCUCCCUACUAAGGAGAAGACUGCGGGUUCCAGUCCCGUACGGACCG [C33A G56C A70C]: the yeast fitness stood at 0.574.

GUUCCGUUGGCGUAAUGGUAACGCGUCUCCCUACUAAGGAGAAAACUGCGGGUUCGAGUCCCGGACGGAACG [C33A G44A U64G]: the yeast fitness is ≤ 0.5.

As to GUUCCGUUGGCGUAAUGGUAACGCGUCUCCCUACUAAGGAGAAGACUGCGGAUUCGAGUCCCGUACGGAACG [C33A G52A], the yeast fitness was ≤ 0.5.

Take GUUCCGUUGGCGUAAUGGUAACGCGUCUCCCUACUAAGGAGAAGACUGCGCGUUCGAGUCCGGUACGGAACG [C33A G51C C62G]: the yeast fitness was ≤ 0.5.

For GUUCCGUUGGCGUAAUGGUAACGCGUCUCCCUACUAAGGAGAAGACUCCGGGUUCGAGUCCCGUACGGAGCG [C33A G48C A70G], the yeast fitness is ≤ 0.5.

As to GUUCCGUUGGCGUAAUGGUAACGCGUCUCCCUGCUGAGCAGAAGACUGCGGGUUCGAGUCCCGUACUGAACG [C33G A36G G39C G67U], the yeast fitness is ≤ 0.5.

Turning to GUUCCGUUGGCGUAAUGGUAACGCGUCUCCCUACUAAGGAGAAGACUGCGAGUUCGAGUCCCGUACGGAACG [C33A G51A], the yeast fitness was determined as 0.659.

On to GUUCCGUUGGCGUAAUGGUAACGCGUCUCCCUACUAAGGAGAAAACUGCGGGUUCGAGUCCCGUACGGACCG [C33A G44A A70C], for which the yeast fitness stood at 0.547.

With GUUCCGUUGGCGUAAUGGUAACGCGUCUCCCUACUAAGCAGGAGACUGCGGGUUUGGGUCCCGUACGGAACG [C33A G39C A42G C55U A57G], the yeast fitness was determined as 0.585.

As for GUUCCGUUGGCGUAAUGGUAACGCGUCUCCCUACUAAGGAGAAAACUGCGGGUUCGAGUCCCGUACGGAACG [C33A G44A], the yeast fitness stood at 0.617.
